Consider six compounds from PMC3737387 (Nuclear medicine and biology, 2013).

The structures appear in SMILES notation. “And” between values parts separate entries of the source, which are not always exact repeats. Equal entries are not always repeated. Where only a bound is given, the exact number is not on record here.

The test system of data set [1] is FAAH. Particulars: rodents, cited from earlier work.
Data set [2] has as its target T1, FAAH (Rattus norvegicus, UniProt P97612).
T1 sequence (P97612 1-579): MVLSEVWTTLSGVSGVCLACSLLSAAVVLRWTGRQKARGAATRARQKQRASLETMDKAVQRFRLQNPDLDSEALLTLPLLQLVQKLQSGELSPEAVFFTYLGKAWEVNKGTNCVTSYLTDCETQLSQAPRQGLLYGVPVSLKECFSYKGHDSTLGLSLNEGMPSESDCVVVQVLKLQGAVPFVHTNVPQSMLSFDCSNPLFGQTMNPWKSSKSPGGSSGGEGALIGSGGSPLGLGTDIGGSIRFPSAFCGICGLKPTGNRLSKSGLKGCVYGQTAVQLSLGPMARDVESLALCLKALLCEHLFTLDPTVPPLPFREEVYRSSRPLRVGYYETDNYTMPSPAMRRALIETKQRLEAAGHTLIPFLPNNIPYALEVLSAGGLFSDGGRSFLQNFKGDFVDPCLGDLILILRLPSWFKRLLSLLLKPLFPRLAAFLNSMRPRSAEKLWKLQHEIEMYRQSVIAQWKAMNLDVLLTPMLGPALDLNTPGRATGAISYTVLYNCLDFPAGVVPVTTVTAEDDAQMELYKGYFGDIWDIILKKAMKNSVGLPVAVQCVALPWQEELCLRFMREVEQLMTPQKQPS
In words: Pharmacological blocking of [^11C]PF-04457845 uptake in rat brain. It counts as in vivo. As to conditions: control vs URB597 (2 mg/kg ip) pretreated group; 40 min post injection.

The nature of data set [3]: HPLC analysis of plasma metabolites. It counts as in vivo. Particulars: rat. The procedure, abridged: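 Heparinized rat trunk blood is centrifuged, and the plasma is acidified with 20% (v/v) of 50% aqueous acetic acid. It is loaded onto an HLB capture column, eluted with 1% acetonitrile (2 mL/min, 4 min), then backflushed with 60% acetonitrile/water + 0.1 N ammonium formate (pH 4) onto C18. Detection is by coincidence-mode radio-flow. Eluent switches to 100% ethanol after the parent to detect lipophilic metabolites. Peaks are decay-corrected and integrated.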

The nature of data set [4]: Ex vivo biodistribution of [^11C]PF-04457845 in conscious rat brain and plasma. Particulars: for Ex vivo biodistribution, Cerebellum / Ex vivo biodistribution, Cortex / Ex vivo biodistribution, Hypothalamus / Ex vivo biodistribution, Plasma / Ex vivo biodistribution, Rest of Brain: n = 4.
Data set [5] has as its target T1, FAAH. Put plainly: Irreversible binding of [^11C]PF-04457845 to FAAH in the rat brain. The format is in vivo.
In data set [6] the test system is FAAH. As to conditions: URB597 2 mg/kg ip; cited from earlier work.
The test system of data set [7] is FAAH. Particulars: previously reported; cited from earlier work.
Data set [8] relates to FAAH. As to conditions: Phase II crossover study, pain associated with osteoarthritis; cited from earlier work.
Data set [9] deals with FAAH. Particulars: rodents; cited from earlier work.

Consider `O=C(Nc1cccnn1)N1CCC(=Cc2cccc(Oc3ccc(OCC[18F])cn3)c2)CC1` [[^18F]PF-9811, 4-(3-((5-(2-[^18F]fluoroethoxy)pyridine-2-yl)oxy)benzylidene)-N-(pyridazin-3-yl)piperidine-1-carboxamide], for which the “brain uptake in the cortex” value with FAAH [1] (90 min) is on record as 0.8 SUV. The “specific to non-specific binding ratios” value with FAAH [1] is 2.3 – 2.6.
As to `O=C(Nc1cccnn1)N1CCC(=Cc2cccc(Oc3ccc(C(F)(F)F)cn3)c2)CC1` [[^11C]PF-04457845], on FAAH [2], the “specific to non-specific binding ratio, cerebellum” value was determined as 3.4; the “specific to non-specific binding ratio, cortex” value is 4.2; the “specific to non-specific binding ratio, hypothalamus” value worked out at 2.5. For the same compound, the “parent radiotracer remaining in plasma” value in data set [3] (15 min post injection) turned out to be 82%. Besides, the “parent radiotracer remaining in plasma” value in data set [3] (40 min post injection) was 73%. The “parent radiotracer remaining in plasma” value in data set [3] (60 min post injection) worked out at 66%. The “lipophilic metabolite, share of total radioactivity present in plasma” value in [3] (later time-points) was 3 – 3.5%. Moreover, the brain uptake in [4] (conscious rats, tail-vein injection, across regions and time points) fell in the range of 1.2 to 4.4 SUV. In data set [4] (rat, 2 min post iv injection), the “Ex vivo biodistribution, Cerebellum” value was found to be 1.87 ± 0.05 SUV; the “Ex vivo biodistribution, Cortex” value was determined as 2.22 ± 0.06 SUV; the “Ex vivo biodistribution, Hypothalamus” value is on record as 1.29 ± 0.05 SUV; the “Ex vivo biodistribution, Plasma” value amounted to 1.03 ± 0.19 SUV. Moreover, the “Ex vivo biodistribution, Rest of Brain” value in data set [4] (rat, 2 min post iv injection) came to 1.51 ± 0.08 SUV. In data set [4] (rat, 15 min post iv injection), the “Ex vivo biodistribution, Cerebellum” value is reported as 3.17 ± 0.10 SUV; the “Ex vivo biodistribution, Cortex” value stood at 3.64 ± 0.24 SUV; the “Ex vivo biodistribution, Hypothalamus” value worked out at 1.96 ± 0.10 SUV; the “Ex vivo biodistribution, Plasma” value was found to be 0.33 ± 0.04 SUV. In addition, the “Ex vivo biodistribution, Rest of Brain” value in data set [4] (rat, 15 min post iv injection) is 2.44 ± 0.07 SUV. Moreover, in data set [4] (rat, 40 min post iv injection), the “Ex vivo biodistribution, Cerebellum” value came out at 3.56 ± 0.10 SUV; the “Ex vivo biodistribution, Cortex” value came out at 4.11 ± 0.30 SUV; the “Ex vivo biodistribution, Hypothalamus” value was 2.18 ± 0.20 SUV; the “Ex vivo biodistribution, Plasma” value is on record as 0.12 ± 0.01 SUV. The “Ex vivo biodistribution, Rest of Brain” value in [4] (rat, 40 min post iv injection) is reported as 2.77 ± 0.24 SUV. Also, in [4] (rat, 60 min post iv injection), the “Ex vivo biodistribution, Cerebellum” value is reported as 3.42 ± 0.34 SUV; the “Ex vivo biodistribution, Cortex” value is on record as 3.92 ± 0.37 SUV; the “Ex vivo biodistribution, Hypothalamus” value came to 2.10 ±0.31 SUV; the “Ex vivo biodistribution, Plasma” value was 0.09 ± 0.03 SUV. Moreover, the “Ex vivo biodistribution, Rest of Brain” value in data set [4] (rat, 60 min post iv injection) is recorded as 2.59 ± 0.19 SUV. Further, the “time at which brain uptake reaches a plateau” value in data set [4] (rat, post injection) came out at 40 min. Moreover, the “SBR (specific to non-specific binding ratio) to FAAH from extraction studies” value on FAAH [5] (rat whole brain, ([95/5]-1)) is above 18. For the same compound, the “radioactivity irreversibly bound to brain tissue” value on FAAH [5] (rat, 2 min post injection) came out at 84%. Further, on FAAH [5] (rat, 40 min post injection), the extractable brain radioactivity is 2%, the “radioactivity in whole brain that is FAAH-bound” value was above 95% and the “radioactivity irreversibly bound to brain tissue” value turned out to be 98%. Besides, the “radioactivity bound to brain parenchyma” value at FAAH [5] (rat, after ip pre-treatment with URB597 (2 mg/kg)) was found to be 5%.
Turning to `NC(=O)c1cccc(-c2cccc(OC(=O)NC3CCCCC3)c2)c1` [URB597, 3′-carbamoyl-[1,1′-biphenyl]-3-yl-cyclohexylcarbamate], the “FAAH enzyme inactivated in rodent brains” value in the data set on FAAH [6] is > 90% and 90%.
For the compound `O=[11C](NC1CCCCC1)Oc1ccc(O)c(-c2ccccc2)c1` [[^11C]CURB, [^11C-carbonyl]-6-hydroxy-[1,1′-biphenyl]-3-yl-cyclohexylcarbamate], in the data set with FAAH [7], the “level of specific binding” value is on record as 80%.
Turning to `O=C(Nc1cccnn1)N1CCC(=Cc2cccc(Oc3ccc(C(F)(F)F)cn3)c2)CC1` [PF-04457845], in the data set with FAAH [8], the analgesic effect result is recorded as “did not induce an analgesic effect” and the “endocannabinoid levels in blood” value is “modulate endocannabinoid levels in blood”.
For the compound `COc1ccc(NC(=O)Oc2ccc[11c](-c3ccccc3)c2)cc1` [[^11C]1,1′-biphenyl-3-yl-(4-methoxyphenyl)carbamate], in the data set with FAAH [9], the brain uptake entry is “low brain uptake” and the specific binding result is on record as “no detectable specific binding”.
